Results as given in ChEMBL document CHEMBL1132237, “Fluorination of 3-(3-(piperidin-1-yl)propyl)indoles and 3-(3-(piperazin-1-yl)propyl)indoles gives selective human 5-HT1D receptor ligands with improved pharmacokinetic profiles” (J Med Chem, 1999).
Values joined by “and” are separate entries in the source; they are usually repeats but may differ in a detail not shown here. Equal values may be shown once.

Key:
[1] = tested on: Rattus norvegicus; assay: Oral absorption study in rat plasma obtained from cardiac blood samples after 0.5 hours of administration of 3 mg/kg orally; format: functional, organism-based; set-up: dose 3 mg/kg
Summary of the method: (§1)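 Male Sprague–Dawley rats, fasted overnight and with no surgery, received 3 mg/kg orally as a 0.6 mg/mL solution in PEG 400:5 mM HCl (25:75 v/v). Terminal blood was taken from the heart and hepatic portal vein under isoflurane at 0.5 and 2 h, three rats per time point. Plasma drug was measured by electrospray mass spectrometry. Values are mean ± SEM.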

[2] = Oral bioavailability in rat; format: ADME, organism-based; conditions: in vivo
Summary of the method: (§2)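 Male Sprague–Dawley rats (~300 g) were fasted overnight and tail-artery cannulated under isoflurane, then allowed to recover for at least 30 min. Each received 3 mg/kg by tail-vein bolus (3 mg/mL in PEG 300:5 mM HCl 25:75) or by gavage (0.6 mg/mL in PEG 400:5 mM HCl 25:75), three rats per route. Serial blood was sampled up to 6 h. Plasma was analysed by solid-phase extraction and reverse-phase HPLC with fluorescence detection (ex 235, em 370 nm) against spiked-plasma calibration curves.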

[3] = target: T1, 5-hydroxytryptamine receptor 1B (Homo sapiens, UniProt P28222); assay: Displacement of specific [3H]5-HT binding to cloned human 5-hydroxytryptamine 1B receptor expressed in CHO cells; format: cell-based
Summary of the method: (§3)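 Radioligand binding to human 5-HT1D and 5-HT1B receptors stably expressed in CHO cells. Radioligand was used at approximately its KD for each receptor. IC50 values are the logarithmic mean of 2–5 independent determinations, each run in duplicate. Maximum variance from the mean of log(IC50) was 4%. Selectivity is IC50(1B)/IC50(1D).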

[4] = pKa value by potentiometric method; format: physicochemical
Summary of the method: (§4)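 Potentiometric titration in MeOH–H2O cosolvent with ionic strength set by 0.15 M KCl. Three titrations at different water/cosolvent ratios gave psKa values. Aqueous pKa was obtained by Yasuda–Shedlovsky extrapolation to 100% water, plotting psKa + log[H2O] against 1/ε.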

[5] = target: T1, 5-hydroxytryptamine receptor 1B; assay: Efficacy was evaluated relative to human 5-HT1B receptor using [35S]GTP-gamma-S, as radioligand; format: functional
[6] = target: T2, 5-hydroxytryptamine receptor 1D (Homo sapiens, UniProt P28221); assay: Displacement of specific [3H]5-HT binding to cloned human 5-hydroxytryptamine 1D receptor expressed in CHO cells; format: cell-based; summary of the method: as §3
[7] = tested on: Rattus norvegicus; assay: Oral absorption study in rat plasma obtained from cardiac blood samples after 2 hours of administration of 3 mg/kg orally; format: functional, organism-based; set-up: dose 3 mg/kg; summary of the method: as §1
[8] = target: T1, 5-hydroxytryptamine receptor 1B; assay: Agonist-induced [35S]GTP-gamma-S, binding in CHO cells stably transfected with human 5-hydroxytryptamine 1B receptor; format: functional, cell-based
Summary of the method: (§5)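 [35S]GTPγS binding stimulated by agonist, measured in CHO cells stably transfected with the human 5-HT1D or 5-HT1B receptor. EC50 values are the logarithmic mean of 2–3 independent determinations. Maximum variance of individual log(EC50) values from the mean was 4%.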

[9] = tested on: Rattus norvegicus; assay: Oral absorption study in rat plasma obtained from hepatic portal vein after 0.5 hours of administration of 3 mg/kg orally; format: functional, organism-based; set-up: dose 3 mg/kg; summary of the method: as §1
[10] = target: Serotonin 1 receptors; 5-HT1B & 5-HT1D (Homo sapiens) (UniProt P28222+P28221); assay: Selectivity towards 5-HT1D and to that of 5-HT1B in CHO cells; format: cell-based; summary of the method: as §3
[11] = target: T2, 5-hydroxytryptamine receptor 1D; assay: Agonist-induced [35S]GTP-gamma-S, binding in CHO cells stably transfected with human 5-hydroxytryptamine 1D receptor; format: functional, cell-based; summary of the method: as §5
[12] = tested on: Rattus norvegicus; assay: Oral absorption study in rat plasma obtained from hepatic portal vein after 2 hours of administration of 3 mg/kg orally; format: functional, organism-based; set-up: dose 3 mg/kg; summary of the method: as §1
[13] = The compound was evaluated for the pKa units relative to N-methyl-piperazine.; format: physicochemical
[14] = Relative protonation energy of the compound
[15] = target: T2, 5-hydroxytryptamine receptor 1D; assay: Efficacy was evaluated relative to human 5-hydroxytryptamine 1D receptor using [35S]GTP-gamma-S, as radioligand; format: functional
[16] = Rate of clearance in rat was determined; format: ADME, organism-based; conditions: plasma, read-out: Clp; summary of the method: as §2
[17] = target: T1, 5-hydroxytryptamine receptor 1B; assay: Efficacy of compound was evaluated relative to human 5-hydroxytryptamine 1B receptor using [35S]GTP-gamma-S, as radioligand; format: functional
[18] = pKa value was determined; format: physicochemical; summary of the method: as §4
[19] = The compound was evaluated for the pKa units relative to N-methyl-piperazine; format: physicochemical
[20] = Cmax in rat; format: ADME, organism-based; conditions: in vivo; summary of the method: as §2

T1 sequence (P28222 whole entry): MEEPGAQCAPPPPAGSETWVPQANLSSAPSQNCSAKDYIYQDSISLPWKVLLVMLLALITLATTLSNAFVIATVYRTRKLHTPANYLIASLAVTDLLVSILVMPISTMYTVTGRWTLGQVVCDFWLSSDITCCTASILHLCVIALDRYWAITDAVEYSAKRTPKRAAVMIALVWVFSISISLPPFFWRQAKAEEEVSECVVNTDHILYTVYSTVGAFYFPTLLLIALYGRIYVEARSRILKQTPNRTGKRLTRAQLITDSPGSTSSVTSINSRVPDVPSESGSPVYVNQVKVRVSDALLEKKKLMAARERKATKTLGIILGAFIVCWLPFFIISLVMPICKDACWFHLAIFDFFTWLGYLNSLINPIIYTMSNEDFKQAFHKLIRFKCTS
T2 sequence (P28221 whole entry): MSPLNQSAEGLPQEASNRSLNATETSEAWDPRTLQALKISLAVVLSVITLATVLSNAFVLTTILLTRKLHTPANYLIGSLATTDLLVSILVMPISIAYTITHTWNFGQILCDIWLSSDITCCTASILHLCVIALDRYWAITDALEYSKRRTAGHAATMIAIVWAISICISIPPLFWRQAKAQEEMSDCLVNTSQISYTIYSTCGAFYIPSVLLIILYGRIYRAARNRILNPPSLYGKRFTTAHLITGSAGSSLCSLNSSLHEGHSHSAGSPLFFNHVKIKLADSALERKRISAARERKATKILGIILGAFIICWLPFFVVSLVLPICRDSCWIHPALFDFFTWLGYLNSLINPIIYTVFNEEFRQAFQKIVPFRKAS

bioavailability [2] [%] | IC50 [3] [nM] | pKa [4] | Efficacy [5] [%] | IC50 [6] [nM] | EC50 [8] [nM] | Selectivity [10] | EC50 [11] [nM] | delta pKa [13] | RPE [14] | Efficacy [15] [%] | clearance [16] [mL/min/kg] | Efficacy [17] [%] | pKa [18] | delta pKa [19] | Cmax [20] [ng/mL] | SMILES | Plasma concentration [1] [ng/mL] | Plasma concentration [7] [ng/mL] | Plasma concentration [9] [ng/mL] | Plasma concentration [12] [ng/mL]
14 | 62 | 8.7 | 77 | 0.9 | 450 | 69 | 0.9 |  |  |  |  |  |  |  |  | FC(Cc1c[nH]c2ccc(-n3cnnc3)cc12)CN1CCC(Cc2ccccc2)CC1 (centres undefined) | 196 | 46 | 781 | 258
 | 1600 |  |  | 15 |  | 107 | 35 |  |  | 78 | 67 |  |  |  |  | Fc1cccc(CCN2CCN(CC(F)(F)Cc3c[nH]c4ccc(-n5cnnc5)cc34)CC2)c1 | < 4 | < 4 | 503 | 61
27 |  |  |  |  | 430 | 140 |  |  |  |  | 84 | 71 | 8.3 |  |  | Fc1cccc(CCN2CCN(CCCc3c[nH]c4ccc(-n5cnnc5)cc34)CC2)c1 |  |  |  | 

More lines, now with the values behind:

SMILES | bioavailability [2] [%] | IC50 [3] [nM] | pKa [4] | Efficacy [5] [%] | IC50 [6] [nM] | EC50 [8] [nM] | Selectivity [10] | EC50 [11] [nM] | delta pKa [13] | RPE [14] | Efficacy [15] [%] | clearance [16] [mL/min/kg] | Efficacy [17] [%] | pKa [18] | delta pKa [19] | Cmax [20] [ng/mL] | Plasma concentration [1] [ng/mL] | Plasma concentration [7] [ng/mL] | Plasma concentration [9] [ng/mL] | Plasma concentration [12] [ng/mL]
CN1CCCCC1 [N-METHYLPIPERIDINE] |  |  |  |  |  |  |  |  | 0 | 0 |  |  |  |  |  |  |  |  |  | 
CN1CCCC(F)C1 (centres undefined) |  |  |  |  |  |  |  |  | -1.83 | 4.42 and 2.5 |  |  |  |  | -3.24 |  |  |  |  | 
FC(F)(Cc1c[nH]c2ccc(-n3cnnc3)cc12)CN1CCC(OCc2ccccc2)CC1 | 11 | 1000 | 5.9 | 78 | 8.5 | 10000 | 118 | 34 |  |  | 100 | 43 |  |  |  | 157 |  |  |  | 
